In ChEMBL document CHEMBL2146386, “Hispolon attenuates balloon-injured neointimal formation and modulates vascular smooth muscle cell migration via AKT and ERK phosphorylation” (J Nat Prod, 2012):
Values after ≈ are worked out from the molar mass of the structure shown. Active and inactive are the calls of the source. No cut-off for these calls is given here.

What was measured:
[1] = target: Focal adhesion kinase 1 (Rattus norvegicus) (UniProt O35346); assay: Inhibition of FAK in rat A10 cells assessed as inhibition of serum-induced AKT phosphorylation after 24 hrs by Western blot analysis; type: cell-based
Chain of Focal adhesion kinase 1 (Rattus norvegicus) (O35346 whole entry): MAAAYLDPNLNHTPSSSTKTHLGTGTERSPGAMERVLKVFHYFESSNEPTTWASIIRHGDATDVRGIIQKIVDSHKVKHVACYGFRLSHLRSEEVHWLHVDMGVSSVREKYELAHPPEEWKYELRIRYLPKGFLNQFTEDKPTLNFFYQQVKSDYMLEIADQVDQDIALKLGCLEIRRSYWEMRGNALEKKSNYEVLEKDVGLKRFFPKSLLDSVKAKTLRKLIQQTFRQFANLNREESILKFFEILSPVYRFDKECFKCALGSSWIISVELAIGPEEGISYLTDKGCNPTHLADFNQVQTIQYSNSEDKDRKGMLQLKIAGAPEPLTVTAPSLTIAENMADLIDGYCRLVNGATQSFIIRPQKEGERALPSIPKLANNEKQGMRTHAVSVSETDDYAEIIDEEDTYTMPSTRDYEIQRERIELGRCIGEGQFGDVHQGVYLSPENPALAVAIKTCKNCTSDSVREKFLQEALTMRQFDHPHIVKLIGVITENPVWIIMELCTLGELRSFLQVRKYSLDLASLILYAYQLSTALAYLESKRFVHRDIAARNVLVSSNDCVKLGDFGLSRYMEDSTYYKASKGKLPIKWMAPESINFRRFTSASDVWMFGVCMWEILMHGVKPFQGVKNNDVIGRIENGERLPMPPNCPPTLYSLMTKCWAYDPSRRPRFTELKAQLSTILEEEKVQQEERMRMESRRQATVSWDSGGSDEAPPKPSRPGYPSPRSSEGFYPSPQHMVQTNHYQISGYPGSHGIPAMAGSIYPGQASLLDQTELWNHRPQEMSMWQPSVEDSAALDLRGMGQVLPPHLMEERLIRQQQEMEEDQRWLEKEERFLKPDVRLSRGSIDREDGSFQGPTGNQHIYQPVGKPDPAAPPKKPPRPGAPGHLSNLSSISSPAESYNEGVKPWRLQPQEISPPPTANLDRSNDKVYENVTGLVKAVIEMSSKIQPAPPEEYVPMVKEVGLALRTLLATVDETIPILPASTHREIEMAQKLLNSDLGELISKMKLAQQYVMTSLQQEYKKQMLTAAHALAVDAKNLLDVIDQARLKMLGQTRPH
Procedure, shortened: (§1)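 A10 VSMC in six-well plates incubated 24 h with 10, 15 and 20 μg/mL in DMEM containing 15% FBS, with 15% FBS as control. Lysed in SDS/DTT buffer at 95 °C. Western blot on PVDF used specific antibodies (p-AKT, PI3K, p-FAK, TIMP-1, TIMP-2), β-actin loading control, ECL detection, and densitometry relative to control as 100%.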

[2] = tested on: A10; assay: Induction of cell cycle arrest in rat A10 cells assessed as S phase cells at 10 to 40 ug/mL after 24 hrs by PI-staining based flow cytometric analysis relative to vehicle-treated control; details: a10, 24 h
Procedure, shortened: (§2)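 A10 VSMC treated 24 h with 10–60 μg/mL in 15% FBS, with […] alone as control. Cells harvested with trypsin-EDTA, fixed in 70% ethanol and stained with propidium iodide plus RNase A and Nonidet P-40 for at least 30 min on ice in the dark. Three experiments.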

[3] = tested on: A10; assay: Antiproliferative activity against rat A10 cells at 30 to 40 ug/mL after 24 hrs by MTT assay relative to control; type: cell-based; details: a10, 24 h
Procedure, shortened: (§3)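 A10 rat aortic VSMC seeded at 1 × 10^4 cells/well in DMEM with 10% FBS for 24 h, washed, then exposed for 24 h to 10% FBS alone or serial dilutions (5–40 μg/mL). MTT added (3 mg/mL stock in PBS) for 2 h at 37 °C, formazan dissolved in DMSO, absorbance read at 570 nm. Three separate experiments.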

[4] = target: Focal adhesion kinase 1 (Rattus norvegicus) (UniProt O35346); assay: Inhibition of FAK-mediated FBS-induced cell migration of rat A10 cells at 10 ug/mL after 18 hrs by scratch-wound assay; type: cell-based
Procedure, shortened: (§4)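 A10 VSMC (3 × 10^4) grown to 80–90% confluence in six-well plates, and the monolayer centre scraped with a micropipet tip. After a PBS wash, cells were exposed to 10, 15 or 20 μg/mL and photographed at 18 h. Cells crossing lines drawn at the original wound edges were counted in six random fields per triplicate treatment. Three experiments.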

[5] = target: Focal adhesion kinase 1 (Rattus norvegicus) (UniProt O35346); assay: Inhibition of FAK in rat A10 cells assessed as inhibition of serum-induced PI3K expression after 24 hrs by Western blot analysis; type: cell-based; procedure, shortened: as §1
[6] = tested on: Rattus norvegicus; assay: Antirestenotic activity in Sprague-Dawley rat assessed as reduction in balloon injury-induced neointimal:[…] area ratio in carotid artery at 10 mg/mL, administered topically measured after 2 weeks by hematoxylin and eosin staining method relative to vehicle-treated control; type: functional; design: scale not given: the % may be the effect or the level left
Procedure, shortened: (§5)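 Male Sprague–Dawley rats (350–400 g) underwent carotid balloon injury, 8 per group: untreated injury control or a 10 or 20 mg/mL solution. Sham controls were included. Vessels were embedded, cut into 10 μm sections and stained with H&E. The neointimal:media area ratio was measured by computerized image analysis. Two separate experiments.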

[7] = target: Focal adhesion kinase 1 (Rattus norvegicus) (UniProt O35346); assay: Inhibition of FAK phosphorylation in rat A10 cells after 24 hrs by Western blot analysis; type: cell-based; procedure, shortened: as §1
[8] = target: Focal adhesion kinase 1 (Rattus norvegicus) (UniProt O35346); assay: Inhibition of FAK-mediated FBS-induced migration of rat A10 cells at 15 and 20 ug/mL after 18 hrs by transwell assay; type: cell-based
Procedure, shortened: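 Trans-well chambers with 6.5 mm polycarbonate filters, 8 μm pores. A10 VSMC (4 × 10^5 mL−1) with 0–20 μg/mL in serum-free DMEM were placed in the upper chamber for 18 h at 37 °C. Cells on the lower filter surface were methanol-fixed, Giemsa-stained and counted at 200× in 10 random fields. Three experiments in duplicate.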

[9] = tested on: A10; assay: Antiproliferative activity against rat A10 cells at 5 to 25 ug/mL after 24 hrs by MTT assay relative to control; type: cell-based; details: a10, 24 h; procedure, shortened: as §3
[10] = target: Focal adhesion kinase 1 (Rattus norvegicus) (UniProt O35346); assay: Inhibition of FAK-mediated FBS-induced cell migration of rat A10 cells at 20 ug/mL after 18 hrs by scratch-wound assay; type: cell-based; procedure, shortened: as §4
[11] = target: Focal adhesion kinase 1 (Rattus norvegicus) (UniProt O35346); assay: Inhibition of FAK-mediated MMP2 activity in rat A10 cells after 24 hrs by zymographic analysis; type: cell-based
Procedure, shortened: (§6)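 Culture medium of A10 VSMC treated 24 h was electrophoresed (120 V, 90 min) in 10% SDS-PAGE with 0.1% gelatin. Gels were washed in 2.5% Triton X-100, then incubated overnight (12–15 h) at 37 °C in 40 mM Tris-HCl pH 8.0 with 10 mM CaCl2 and 1% NaN3. Stained with Coomassie blue and destained.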

[12] = tested on: Rattus norvegicus; assay: Antirestenotic activity in Sprague-Dawley rat assessed as reduction in balloon injury-induced PCNA expression in carotid artery at 10 and 20 mg/mL, administered topically measured after 2 weeks by immunohistochemistry
[13] = target: Focal adhesion kinase 1 (Rattus norvegicus) (UniProt O35346); assay: Inhibition of FAK-mediated […] activity in rat A10 cells after 24 hrs by zymographic analysis; type: cell-based; procedure, shortened: as §6
[14] = target: Focal adhesion kinase 1 (Rattus norvegicus) (UniProt O35346); assay: Inhibition of FAK-mediated ERK1 phosphorylation in rat A10 cells after 30 mins by Western blot analysis; type: cell-based
Procedure, shortened: (§7)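 Western blot of A10 VSMC after 30 min exposure to 10, 15 and 20 μg/mL, probed for phosphorylated ERK1/2 alongside total ERK1/2. Serum-stimulated cells served as comparison. ECL detection.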

[15] = target: Focal adhesion kinase 1 (Rattus norvegicus) (UniProt O35346); assay: Inhibition of FAK-mediated FBS-induced cell migration of rat A10 cells at 15 ug/mL after 18 hrs by scratch-wound assay; type: cell-based; procedure, shortened: as §4
[16] = tested on: Rattus norvegicus; assay: Antirestenotic activity in Sprague-Dawley rat assessed as reduction in balloon injury-induced neointimal:[…] area ratio in carotid artery at 20 mg/mL, administered topically measured after 2 weeks by hematoxylin and eosin staining method relative to vehicle-treated control; type: functional; design: scale not given: the % may be the effect or the level left; procedure, shortened: as §5
[17] = tested on: A10; assay: Induction of apoptosis in rat A10 cells assessed as sub-G1 cells at 10 to 40 ug/mL after 24 hrs by PI-staining based flow cytometric analysis relative to vehicle-treated control; type: cell-based; details: a10, 24 h; procedure, shortened: as §2
[18] = target: Focal adhesion kinase 1 (Rattus norvegicus) (UniProt O35346); assay: Inhibition of FAK-mediated ERK2 phosphorylation in rat A10 cells after 30 mins by Western blot analysis; type: cell-based; procedure, shortened: as §7
[19] = tested on: A10; assay: Upregulation of TIMP1 expression in rat A10 cells after 24 hrs by Western blot analysis; type: functional, cell-based; procedure, shortened: as §1
[20] = tested on: A10; assay: Antiproliferative activity against rat A10 cells after 24 hrs by MTT assay; type: cell-based; procedure, shortened: as §3
[21] = tested on: A10; assay: Upregulation of TIMP2 expression in rat A10 cells after 24 hrs by Western blot analysis; type: functional, cell-based; procedure, shortened: as §1

inhibition [1]: Dose-dependent effect
inhibition [4]: 12%
inhibition [5]: Dose-dependent effect
inhibition [7]: Dose-dependent effect
inhibition [8]: Active
inhibition [10]: 43.2%
inhibition [11]: Dose-dependent effect
inhibition [13]: Dose-dependent effect
inhibition [14]: Dose-dependent effect
inhibition [15]: 6.51%
inhibition [18]: Dose-dependent effect
Compound: CC(=O)/C=C(O)/C=C/c1ccc(O)c(O)c1 [HISPOLON]
Activity [2]: Non-toxic
Activity [3]: Toxic
Activity [6]: 25%
Activity [9]: < 10%
Activity [12]: Active
Activity [16]: 58%
Activity [17]: Non-toxic
Activity [19]: Dose-dependent effect
IC50 ([20]; Rattus norvegicus, A10, 24 h): 37 µg/mL (≈ 168 µM)
Activity ([20]; rat, a10, 24 h): Dose-dependent effect
Activity [21]: Dose-dependent effect
